This note sets out measurements from the EternaBench riboswitch data.

In this series the test system is MS2 coat protein. Description: apparent Kd, MS2 coat protein; higher = weaker binding; RNA-MaP array; FMN 200 µM where present. In a few lines:
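Green signal from SNAP-549-labelled MS2 coat protein was normalised to red-channel RNA signal and to the median Fmax of control clusters. The protein was titrated from 0.7 or 1.5 nM, doubling to 3 µM, without and then with constant ligand, over designs transcribed by stalled E. coli RNA polymerase on Illumina sequencing-chip clusters, in 100 mM Tris-HCl pH 7.5, 80 mM KCl, 4 mM MgCl2, BSA, DTT, yeast tRNA and Tween-20. The apparent Kd is the median of filtered per-cluster binding-curve fits.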

The mark [1] stands for this setting: designed as: OFF switch for flavin mononucleotide, no ligand.
The mark [2] stands for this setting: ligand present: flavin mononucleotide, designed as: OFF switch for flavin mononucleotide.
Where [3] appears, read: designed as: ON switch for flavin mononucleotide, no ligand.
Where [4] appears, read: ligand present: flavin mononucleotide, designed as: ON switch for flavin mononucleotide.

Usually apparent Kd stands for the concentration giving half-maximal binding under the conditions of the assay. Consider “GAUUAACAUGAGGAUCACCCAUGUGAGGAUAUGGAAUGGCACAUUGUUUGAUUCCCGUCUAGAAGGCACAUCUU”, for which the “apparent Kd” value worked out at 44.5 nM under setting [1] and 41.6 nM under setting [2].
Turning to “AGUUCCUCCGCAGGAUAUGUGCUCUUUACCACAUGAGGAUCACCCAUGUCAGCCUACACGGCGAGACAGAAGGGUGGUGGUGCC”, the “apparent Kd” value by setting is: under setting [3], 96 nM; under setting [4], 157 nM.
Take “AUGAGGUCAGGAUAUGCAUGGCGGGACUUGCGUCGUGGCGUGGAGAAGGGACAUGAGGAUCACCCAUGUGGAGG”: the “apparent Kd” value under setting [1] was 108 nM and the “apparent Kd” value under setting [2] amounted to 88.3 nM.
The like results for “CAGGUAGACUGAGGAUAUACAAUAAGACCUAGUCUAUCUAGGUCACUCACAUGAGGAUCACCCAUGUAGAAGGCAGUCUGCCUG” were, in that order, 21.8 nM and 79.7 nM.
In the case of “GCCACGUCAGGAUAUCUGAUGUCUAACUUCGGUUAGACAUCAGAGAAGGGACAUGAGGAUCACCCAUGUGGCAA”, the “apparent Kd” value by setting is: under setting [1], 264 nM; under setting [2], 177 nM.
For “GAUCAACAUGAGGAUCACCCAUGUGAGGAUAUGGACUUGCCCACUUAACCAUUAGAGUCUAGAAGGCGCAUCUA”, in that order: 27 nM and 29.9 nM.
For “GGAUGACAAAGUCAUCCAAUACGAACAUGAGGAUCACCCAUGUAGGAUAUGCUACUCAAAGAGUAGCAGAAGGACAUGUGUCUU”, in that order: 30 nM and 143 nM.
For “GCCGACCAGAAGUCGGUACGGAGGAGAAGGCGCCUCCUGGGUCCACAUGAGGAUCACCCAUGUGGCGAGGAUAUCCUCAGUUUU”, in that order: 16.4 nM and 126 nM.
In the case of “GGGAGUGGAGGGAAUAACAUGAGGAUCACCCAUGUAUGGGAGAGAAGGCAGGUCGGAGGGCGAUCUGAGGAUAUUUAGACUCUU”, the “apparent Kd” value stood at 8.99 nM under setting [3] and 8.08 nM under setting [4].
With “CCUGUGUGAGGAUAUGGUGUUAAAAAAAAAAAAUAGCUCCUCCAGAAGGCACAUGAGGAUCACCCAUGUCGUGG”, the “apparent Kd” value by setting is: under setting [1], 33.5 nM; under setting [2], 69.2 nM.
For “CCAGUGUUAGGAUAUGAUACUAAUGGAUAGCAUUCCGCAGUUUAGAAGGGACAUGAGGAUCACCCAUGUACGGG”, in that order: 144 nM and 139 nM.
The like results for “GUCAGCUCGUCAGGAUAUACGUCACUGCUUCGGCAGUGUGGUAAGAUCACAUGAGGAUCACCCAUGUAGAAGGGACGAGCUGAA” were, in that order, 11.8 nM and 209 nM.
For “CUGGAUAGAGGAUAUUGUACUGCUGACAUGAGGAUCACCCAUGUAUGUUAACUCGGCCGUCGAGAAGGCUAACAAG”, in that order: 37.7 nM and 17.9 nM.
In the case of “UUAUUAUAUGUAGGAUAUGCGUAUUAUUGUUAUGCAGAAGGACAUGAGGAUCACCCAUGUAUAUUAUUGUUGUAUAUUAUAUAU”, the “apparent Kd” value under setting [1] worked out at 23.5 nM and the “apparent Kd” value under setting [2] was determined as 43 nM.
Regarding “AGUGUCAUCGAGAAGGCCUCAACAUGAGGAUCACCCAUGUUGGAAUAUGGGAGGAUAUCGAUGAUACAGCUACGUUUCGUAGCA”, the “apparent Kd” value was 10.2 nM under setting [3] and 5.04 nM under setting [4].
“AUCAGCUCGUCAGGAUAUACGUCACUGCGUCAACAGUGUGGUAAGAUCACAUGAGGAUCACCCAUGUAGAAGGGACGAGCUGAU”: the “apparent Kd” value by setting is: under setting [1], 14.6 nM; under setting [2], 266 nM.
For “UGUAUGGACAGAGGAUAUACCGAUAGGAUCUACUAUCGAAUAAUCCUCACAUGAGGAUCACCCAUGUAGAAGGCUGUCCAUACU”, in that order: 21.2 nM and 142 nM.
Regarding “CGUGCGUAUGUGAGGAUAUGCUGGUCCUUGGAUCGGCAGAAGGCACAUGAGGAUCACCCAUGUGGUGUCGUGCA”, the “apparent Kd” value reads like this: under setting [1], 376 nM; under setting [2], 30.3 nM.
In the case of “UUUCCGCGAGGAUAUGCGGGUUGUGCUUUUCAUUUUUUAUAACAUGAGGAUCACCCAUGUAGAAGGUGCUUCUG”, the “apparent Kd” value is, setting by setting: under setting [1], 78.7 nM; under setting [2], 71.6 nM.
“CGGUAAACCACAGGAUAUGGCUAGUAUAACUAGCCAGAAGGGUGGUCGAAACCAUGUAAAUACAUGAGGAUCACCCAUGUAUCC”: the “apparent Kd” value under setting [3] came out at 496 nM and the “apparent Kd” value under setting [4] came out at 47.6 nM.
Regarding “CCCUCACAUGAGGAUCACCCAUGUCAGGAUAUUCGAGGCGCAAAUACGCCAAAUGCAGGAAGAAGGGACGUGCC”, the “apparent Kd” value reads like this: under setting [1], 15.5 nM; under setting [2], 22.4 nM.
For “AGUGUGUGGCAGGAUAUGCUGUUGAUUGGUGAAGCAGAAGGGUCUACAUGAGGAUCACCCAUGUAAGCGGUUGA”, in that order: 53.1 nM and 225 nM.
The like results for “AAUUGUAGAACAAUCACUACCAGUCAGGAUAUACAUGAGGAUCACCCAUGUCGUGUCGACAGCAUGUAGAAGGGACGGUUAUAU” were, in that order, 51.6 nM and 115 nM.
As to “UUUUAACAUGAGGAUCACCCAUGUGAGGAUAUCGAAAUUUAUAUUAAUAUUAUUAUUUCGAGAAGGCACAUUUU”, the “apparent Kd” value was determined as 136 nM under setting [1] and 137 nM under setting [2].
Turning to “CACCGUUAGAGAGGAUAUCGUACAUGAGGAUCACCCAUGUAAUAAAUGAGAAUUUCGGAUGUAUGCGAGAAGGCUCGAAUCGGC”, the “apparent Kd” value turned out to be 53.4 nM under setting [1] and 40.7 nM under setting [2].
As for “CAUGUCCUCACAGGAUAUGCACCACUUUGUGGUGCAGAAGGGUGGAUACAUGAGGAUCACCCAUGUGGACAUGAUAUAUUUAAG”, the “apparent Kd” value under setting [3] was found to be 708 nM and the “apparent Kd” value under setting [4] amounted to 58.4 nM.
On to “AGUAUGUACGCAGGAUAUACAUGAGGAUCACCCAUGUGGAACAGUGUAGUACUAGUUGAUCCUCAGUAGAAGGGCGGUCGAAUA”, for which the “apparent Kd” value is, setting by setting: under setting [1], 63.6 nM; under setting [2], 46.4 nM.
In the case of “CCGGAUACGGGUAGCCUGACAUGAGGAUCACCCAUGUGAUCCUAGGAUAUGGAUCCUAAUUGGAUCCAGAAGGAGGUUGGCUAC”, the “apparent Kd” value by setting is: under setting [3], 860 nM; under setting [4], 436 nM.
With “GACGGAUGUAUAGGAUAUGCUGAGGAAUACUCAGCAGAAGGAUACAUGAGGAUCACCCAUGUAACCGUCAAUAAUAAUAAUAAU”, the “apparent Kd” value under setting [1] worked out at 15.7 nM and the “apparent Kd” value under setting [2] worked out at 29.9 nM.
The like results for “GUCAGCUCGUGAGGAUAUACAACACUGCUUCGGCAGUGUAUCAAGAUCACAUGAGGAUCACCCAUGUAGAAGGCACGAGCUGAU” were, in that order, 13.2 nM and 234 nM.
The like results for “CUUAUGUAAGGAUAUCAGUAGUAAAAAAAUAAAAUUACUACUGAGAAGGUACAUGAGGAUCACCCAUGUAUCUU” were, in that order, 17.6 nM and 14 nM.
For “GUCAGCUCGUGAGGAUAUACAUCACUGCUUCGGCAGUGUAUUAAAUCCACAUGAGGAUCACCCAUGUAGAAGGCACGAGCUGAU”, in that order: 16.7 nM and 31 nM.
As for “ACAUAAAUUCGAGGAUAUCGGUGAUAAAGAAGACGAGAAGGCGAUUAAAGAGAGAUGGUUAUAGACAUGAGGAUCACCCAUGUA”, the “apparent Kd” value reads like this: under setting [3], 28.6 nM; under setting [4], 22.8 nM.
For the sequence “UAGAAGUCAGGAUAUGCAUGGCGGGACUUGCGUCGUGGCGUGCAGAAGGGACAUGAGGAUCACCCAUGUAAAGU”, the “apparent Kd” value amounted to 51.5 nM under setting [1] and 55.5 nM under setting [2].
For “CAGACGUGAGGAUAUCUGAUGUCUAACUUCGGUUAGACAUCAGAGAAGGCACAUGAGGAUCACCCAUGUCUGAA”, in that order: 76.8 nM and 309 nM.
On to “AAUUGGAUGCAGAAGGCAUGGACGACUCGUCACAUUAACAUGAGGAUCACCCAUGUCAAAAUACAUGAGGAUAUGCAUCCUAAA”, for which the “apparent Kd” value is, setting by setting: under setting [3], 140 nM; under setting [4], 12 nM.
“UUGUAGUGCGUAGGAUAUCAUUGAGGGUCACCCUGAGAAGGACGUGAGGACAUGAGGAUCACCCAUGUGGAUCACCCAUGUCAU”: the “apparent Kd” value came to 305 nM under setting [1] and 462 nM under setting [2].
The like results for “GCUGCAUAGGCAGGAUAUGCAAUAAUUCGAAUAAAAUUUAACGAAUUAACAUGAGGAUCACCCAUGUAGAAGGGCCUGUGCAGU” were, in that order, 5.49 nM and 4.69 nM.
Take “GCCAUCACAUGAGGAUAUGCUCCCGUUUCGGGAGCAGAAGGCAUGUCAUCAGACAUGAGGAUCACCCAUGUAGUUAAGAUGGCA”: the “apparent Kd” value runs as follows: under setting [3], 361 nM; under setting [4], 15.1 nM.
For the sequence “UUUACUAACGAAGGAUAUGGUUACAUGAGGAUCACCCAUGUAUGUAUAUUGAUCUAGUAUUUUAACCAGAAGGUCGUGAUUUUU”, the “apparent Kd” value is, setting by setting: under setting [1], 31.6 nM; under setting [2], 45.3 nM.
For “AGGUAACAUGAGGAUCACCCAUGUCAGGAUAUCAGUAAGAUGAGUAUAGAAUAGAGUAUGAGAAGGGACUAUAU”, in that order: 36.5 nM and 28.6 nM.
For the sequence “GUGUGCAGAGGAUAUACAUAGGAAUAUAAUAUAAUAUAAUUACAUGAGGAUCACCCAUGUAGAAGGCUGAGUGU”, the “apparent Kd” value worked out at 23.8 nM under setting [1] and 26.8 nM under setting [2].
For “GUAAUUUAUAGAGGAUAUUGACAUGAGGAUCACCCAUGUAUUUGGGAGUGUUCACUGAAUUCUUACGAGAAGGCUAUAAAAUAC”, in that order: 307 nM and 213 nM.
As to “ACGGAACAUGAGGAUCACCCAUGUAUCUGAAAUAUGGACUCACAGGAUAUUCAGAGUUGCCAAUCGGAGAAGGGUGACUCCAGA”, the “apparent Kd” value runs as follows: under setting [3], 25.5 nM; under setting [4], 17.2 nM.
As to “GGUUAUUGCAAGGAUAUGCUUUUUUUUGAUAUUGCAGAAGGUGCAACAUGAGGAUCACCCAUGUUGGAUGGGUU”, the “apparent Kd” value under setting [1] came out at 119 nM and the “apparent Kd” value under setting [2] worked out at 162 nM.
With “GUAGCUAUCGGAGGAUAUUCAUACCGUAAACGGACAUGAGGAUCACCCAUGUAGCGAAAGCCUUGGGAGAAGGCCGAUAGCUAC”, the “apparent Kd” value under setting [3] amounted to 942 nM and the “apparent Kd” value under setting [4] came out at 88.8 nM.
For the sequence “UGAUCGAGAGAUCUUAGAUUCUGGUAGGAUAUACAUUAUGAAAACUUUACAUGAGGAUCACCCAUGUAGAAGGACUAGAGUCUA”, the “apparent Kd” value by setting is: under setting [1], 7.74 nM; under setting [2], 9.74 nM.
